Series [1] addresses human serum albumin (Homo sapiens) (UniProt P02768). Conditions: cited from earlier work.
In another series the target is albumin. Conditions: read-out: Albumin dissociation constant; cited from earlier work.
Series [2] is described as follows: Tissue biodistribution measurements. Set-up: species or system Balb/c mice. Conditions: mouse, in vivo, iv. In outline: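 Female Balb/c mice, 8–12 weeks old, from an in-house colony (n = 3). Tissue radioactivity was measured at 1 h and 4 h post-injection, alongside whole-body SPECT/CT imaging at the same times.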

Non-standard residues stand in square brackets, D forms with d. Residues, ends and D or L forms follow the SMILES beside them. Tyr(3-I) = N[C@@H](Cc1ccc(O)c(I)c1)C(=O)O

For the molecule insulin detemir (from UniProt P01308), the Kd in series [1] was 4.16 µM. As to `CC1(C)S[C@@H]2[C@H](NC(=O)Cc3ccccc3)C(=O)N2[C@H]1C(=O)O` [penicillin G], the Kd at albumin is 833 µM.

In series [2], `CC(C)C[C@H](NC(=O)CNC(=O)[C@H](C)NC(=O)[C@H](Cc1ccc(O)c(I)c1)NC(=O)CN)C(=O)N[C@@H](C)C(=O)NCC(=O)N[C@@H](CC(C)C)C(=O)N[C@@H](CC(C)C)C(=O)NCC(=O)N[C@@H](CC(C)C)C(=O)N[C@@H](CCC(=O)O)C(=O)NCC(=O)N[C@@H](CC(C)C)C(=O)N[C@@H](CC(C)C)C(=O)NCC(=O)N[C@@H](CC(C)C)C(=O)N1CCC[C@H]1C(=O)N[C@@H](CC(C)C)C(=O)NCC(=O)N[C@@H](CC(C)C)C(=O)N[C@@H](CC(C)C)C(=O)N[C@@H](CCC(=O)O)C(=O)NCC(=O)N[C@@H](CC(C)C)C(=O)N[C@@H](Cc1c[nH]c2ccccc12)C(=O)N[C@@H](CC(C)C)C(=O)NCC(=O)N[C@@H](CC(C)C)C(=O)N[C@@H](CCC(=O)O)C(=O)N[C@@H](CC(C)C)C(=O)N[C@@H](CCC(=O)O)C(=O)NCC(=O)N[C@@H](CC(N)=O)C(=O)O` [^125I-ATRAM] (H-G[Tyr(3-I)]AGLAGLLGLEGLLGLPLGLLEGLWLGLELEGN-OH; N-terminus and C-terminus assumed) had a tissue uptake at 1 h of 18 %ID/g and a tissue uptake at 4 h of 10 %ID/g.

The values are drawn from publication PMC6408977 (Journal of controlled release : official journal of the …, 2019).
